Measurements from ChEMBL document CHEMBL3421533, “The Discovery of Orally Bioavailable Tyrosine Threonine Kinase (TTK) Inhibitors: 3-(4-(heterocyclyl)phenyl)-1H-indazole-5-carboxamides as Anticancer Agents” (J Med Chem, 2015).

Legend:
MDA-MB-468 = test: Cytotoxicity against human MDA-MB-468 cells after 5 days by sulforhodamine B assay; format: functional
Procedure, shortened: (§1)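 Cancer lines were seeded at 800–6000 cells per well according to growth rate, 24 h before compound overlay. After culture, cells were fixed in situ and stained with sulforhodamine B. GI50 values were derived by curve fitting.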

[1] = target: Aurora kinase B/Inner centromere protein (Homo sapiens, UniProt Q96GD4); test: Inhibition of AURKB/INCENP (unknown origin) preincubated for 15 mins prior to ATP addition by FRET-based homogenous assay; format: protein-complex assay
Procedure, shortened: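 The enzyme was AURKB/INCENP in a FRET-based homogeneous assay run to kit specifications, with ATP at 128 μM. […] Each IC50 came from a single determination, reported with its standard fitting error.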

[2] = Cytotoxicity against human HCT116 cells after 5 days by sulforhodamine B assay; format: functional, HCT-116; procedure, shortened: as §1
[3] = Cmax in athymic CD1 nude mouse at 10 mg/kg, po by LC-MS/MS analysis; format: ADME, organism-based; design: dose 10 mg/kg, route oral; settings: athymic CD1 nude, in vivo
[4] = AUC in athymic CD1 nude mouse at 10 mg/kg, po by LC-MS/MS analysis; format: ADME, organism-based; design: dose 10 mg/kg, route oral; settings: plasma
[5] = target: T1, Dual specificity protein kinase TTK (Homo sapiens, UniProt P33981); test: Inhibition of amino terminal GST-fused full length human TTK using His6-SUMO-TTK-N as substrate preincubated for 15 mins prior to ATP addition by indirect ELISA detection system
T1 sequence (P33981 whole entry): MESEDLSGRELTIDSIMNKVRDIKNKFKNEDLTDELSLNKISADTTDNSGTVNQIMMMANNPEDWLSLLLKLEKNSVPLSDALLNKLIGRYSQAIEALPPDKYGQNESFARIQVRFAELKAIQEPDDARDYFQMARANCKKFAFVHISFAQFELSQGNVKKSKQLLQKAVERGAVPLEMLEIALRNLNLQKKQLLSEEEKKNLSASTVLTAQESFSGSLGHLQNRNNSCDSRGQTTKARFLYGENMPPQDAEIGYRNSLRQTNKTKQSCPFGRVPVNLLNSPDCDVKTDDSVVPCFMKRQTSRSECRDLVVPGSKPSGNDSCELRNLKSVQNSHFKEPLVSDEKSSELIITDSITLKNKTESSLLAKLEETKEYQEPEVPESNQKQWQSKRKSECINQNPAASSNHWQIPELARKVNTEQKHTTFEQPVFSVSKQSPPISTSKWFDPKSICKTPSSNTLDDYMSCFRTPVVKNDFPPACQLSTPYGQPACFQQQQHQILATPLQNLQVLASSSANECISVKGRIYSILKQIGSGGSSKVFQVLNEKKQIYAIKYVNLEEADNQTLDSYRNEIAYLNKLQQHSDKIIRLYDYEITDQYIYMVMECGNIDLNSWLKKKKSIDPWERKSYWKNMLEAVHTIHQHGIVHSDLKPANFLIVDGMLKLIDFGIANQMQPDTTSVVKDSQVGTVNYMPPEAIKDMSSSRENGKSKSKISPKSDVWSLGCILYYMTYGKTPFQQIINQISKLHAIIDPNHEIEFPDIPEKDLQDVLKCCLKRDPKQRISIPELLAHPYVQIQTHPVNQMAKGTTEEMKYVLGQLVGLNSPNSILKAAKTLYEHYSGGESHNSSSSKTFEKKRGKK

[6] = Half life in rat liver microsomes at 1 uM by LC-MS analysis; format: ADME; settings: liver microsomes
[7] = Half life in mouse liver microsomes at 1 uM by LC-MS analysis; format: ADME; settings: liver microsomes
[8] = Cytotoxicity against human OVCAR3 cells after 5 days by sulforhodamine B assay; format: functional, OVCAR-3
Homo sapiens = organism: Homo sapiens; test: Selectivity ratio of IC50 for AURKB/INCENP (unknown origin) to IC50 for amino terminal GST-fused full length human TTK
[9] = AUCinfinity in athymic CD1 nude mouse at 10 mg/kg, po by LC-MS/MS analysis; format: ADME, organism-based, Plasma; design: time infinity, dose 10 mg/kg, route oral; settings: athymic CD1 nude, plasma
Cytochrome P450 3A4 = Cytochrome P450 3A4 (Homo sapiens, UniProt P08684); test: Inhibition of human CYP3A4 using BFC as substrate preincubated for 10 mins followed by enzyme/substrate addition measured after 30 mins by fluorescence assay; format: ADME
[10] = Homo sapiens, MDA-MB-468, 120 h

Sequence of Aurora kinase B/Inner centromere protein (Q96GD4 whole entry): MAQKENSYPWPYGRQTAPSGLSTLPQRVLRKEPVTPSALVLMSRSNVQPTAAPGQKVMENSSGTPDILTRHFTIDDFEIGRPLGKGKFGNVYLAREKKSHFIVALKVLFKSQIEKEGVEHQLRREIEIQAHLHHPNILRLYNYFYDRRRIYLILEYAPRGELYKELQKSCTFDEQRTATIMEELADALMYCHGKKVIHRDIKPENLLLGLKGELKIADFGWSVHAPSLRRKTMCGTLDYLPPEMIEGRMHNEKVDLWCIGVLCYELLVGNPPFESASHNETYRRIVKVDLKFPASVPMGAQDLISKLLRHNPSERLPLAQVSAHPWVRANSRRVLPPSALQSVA
Sequence of Aurora kinase B/Inner centromere protein (Q9NQS7 whole entry, further chain): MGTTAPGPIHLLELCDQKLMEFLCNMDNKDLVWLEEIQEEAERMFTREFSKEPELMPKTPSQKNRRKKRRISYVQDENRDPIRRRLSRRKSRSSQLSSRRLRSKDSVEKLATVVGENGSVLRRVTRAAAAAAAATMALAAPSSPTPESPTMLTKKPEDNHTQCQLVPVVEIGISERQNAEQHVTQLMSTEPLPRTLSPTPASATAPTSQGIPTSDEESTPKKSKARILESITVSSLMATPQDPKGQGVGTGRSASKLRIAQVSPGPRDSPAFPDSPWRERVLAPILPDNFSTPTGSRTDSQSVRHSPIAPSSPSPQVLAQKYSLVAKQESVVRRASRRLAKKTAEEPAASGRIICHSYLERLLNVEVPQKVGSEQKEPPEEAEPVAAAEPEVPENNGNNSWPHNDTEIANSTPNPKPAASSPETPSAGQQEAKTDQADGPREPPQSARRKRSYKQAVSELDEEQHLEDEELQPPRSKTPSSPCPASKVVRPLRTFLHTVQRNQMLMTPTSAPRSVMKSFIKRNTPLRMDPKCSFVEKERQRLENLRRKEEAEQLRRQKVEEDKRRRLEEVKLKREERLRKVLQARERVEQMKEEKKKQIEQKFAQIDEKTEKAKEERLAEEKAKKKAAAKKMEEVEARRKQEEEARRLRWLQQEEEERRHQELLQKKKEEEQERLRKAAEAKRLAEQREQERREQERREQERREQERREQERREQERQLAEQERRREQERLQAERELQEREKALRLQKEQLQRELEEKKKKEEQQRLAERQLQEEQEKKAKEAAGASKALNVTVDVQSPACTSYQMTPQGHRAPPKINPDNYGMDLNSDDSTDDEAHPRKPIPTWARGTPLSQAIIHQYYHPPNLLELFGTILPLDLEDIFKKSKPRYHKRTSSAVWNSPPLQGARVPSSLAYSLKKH
Sequence of Cytochrome P450 3A4 (P08684 whole entry): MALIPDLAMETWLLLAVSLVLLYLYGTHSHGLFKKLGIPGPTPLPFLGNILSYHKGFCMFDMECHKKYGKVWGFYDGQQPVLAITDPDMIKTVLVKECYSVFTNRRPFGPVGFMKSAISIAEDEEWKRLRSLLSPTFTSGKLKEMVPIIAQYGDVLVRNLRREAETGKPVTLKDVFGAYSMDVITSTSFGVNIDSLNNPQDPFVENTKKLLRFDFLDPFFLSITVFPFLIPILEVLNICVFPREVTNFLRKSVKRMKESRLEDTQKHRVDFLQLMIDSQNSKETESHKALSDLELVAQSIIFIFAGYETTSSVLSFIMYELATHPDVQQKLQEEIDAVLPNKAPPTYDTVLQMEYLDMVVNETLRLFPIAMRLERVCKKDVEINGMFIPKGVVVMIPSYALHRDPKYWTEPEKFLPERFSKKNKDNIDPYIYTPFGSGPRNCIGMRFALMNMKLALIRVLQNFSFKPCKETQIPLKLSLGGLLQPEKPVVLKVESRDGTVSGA

Compound | GI50 (MDA-MB-468; [10]) [nM] | IC50 [1] [nM] | GI50 ([2]; Homo sapiens, HCT-116, 120 h) [nM] | Cmax [3] [ng/mL] | AUC [4] [ng·h/mL] | IC50 [5] [nM] | half-life at 1 µM [6] [min] | half-life at 1 µM [7] [min] | GI50 ([8]; Homo sapiens, OVCAR-3, 120 h) [nM] | Ratio IC50 (Homo sapiens) | AUC(0-inf) [9] [ng·h/mL] | IC50 (Cytochrome P450 3A4) [nM] | GI50 (MDA-MB-468) [nM] | GI50 [8] [nM] | GI50 [2] [nM]
CN1CCN(c2ccc(-c3n[nH]c4ccc(C(=O)NCC5(N6CCOCC6)CCCCC5)cc34)cc2)CC1 | 180 | 440 | 12 | 160 | 480 | 7.6 | – | – | – | – | – | – | – | – | –
O=C(NCC1(N2CCOCC2)CCCCC1)c1ccc2[nH]nc(-c3ccc(N4C5CCC4COC5)cc3)c2c1 | 25 | 800 | 1 | – | – | 1.1 | 9.6 | 2.7 | 17 | – | – | – | – | – | –
O=C(N[C@H](c1ccccn1)C1CC1)c1ccc2[nH]nc(-c3ccc(N4C5CCC4COC5)cc3)c2c1 | 15 | 360 | 2 | – | – | 1.4 | > 60 | > 60 | 18 | – | – | – | – | – | –
CC(C)[C@H](NC(=O)c1ccc2[nH]nc(-c3ccc(N4[C@H]5CC[C@H]4CC(O)C5)cc3)c2c1)c1ccccc1Cl (some centres not stated) | 21 | > 6300 | 9 | 330 | – | 6 | > 60 | 34 | 7 | > 100 | 620 | – | – | – | –
O=C(N[C@H](c1ccccc1)C1CC1)c1ccc2[nH]nc(-c3ccc(N4[C@H]5CC[C@H]4CC(O)C5)cc3)c2c1 (some centres not stated) | 70 | 1100 | 22 | 480 | – | 2.8 | 35 | 47 | 120 | > 100 | 670 | – | – | – | –
O=C(N[C@@H](c1ccccn1)C1CCCC1)c1ccc2[nH]nc(-c3ccc(N4[C@H]5CC[C@H]4CC(O)C5)cc3)c2c1 (some centres not stated) | 30 | 1800 | 15 | – | – | 4.1 | 22 | > 60 | 90 | > 100 | – | 230 | – | – | –
CC(C)C[C@H](NC(=O)c1ccc2[nH]nc(-c3ccc(N4[C@H]5CC[C@H]4CC(O)C5)cc3)c2c1)c1ccccn1 (some centres not stated) | 17 | 1500 | 2 | – | – | 1.7 | 48 | > 60 | 140 | – | – | – | – | – | –
CC(C)C[C@@H](NC(=O)c1ccc2[nH]nc(-c3ccc(N4[C@H]5CC[C@H]4CC(O)C5)cc3)c2c1)c1ccccn1 (some centres not stated) | 26 | 1600 | 5 | – | – | 2.7 | 25 | > 60 | 82 | – | – | – | – | – | –
CC(C)C[C@H](NC(=O)c1ccc2[nH]nc(-c3ccc(N4[C@H]5CCC[C@H]4CC(O)C5)cc3)c2c1)c1ccccn1 (some centres not stated) | 450 | 980 | 150 | – | – | 14 | – | – | 730 | > 100 | – | – | – | – | –
O=C(N[C@@H](c1ccccn1)C1CCCC1)c1ccc2[nH]nc(-c3ccc(N4[C@H]5COC[C@H]4CC(O)C5)cc3)c2c1 (some centres not stated) | 140 | 740 | 15 | – | – | 2.2 | 33 | 60 | 160 | > 100 | – | 330 | – | – | –
NS(=O)(=O)c1cccc(-c2n[nH]c3ccc(NC(=O)C(c4ccsc4)N4CCCC4)cc23)c1 (racemic) | 87 | – | 39 | 7 | 25 | – | – | – | – | – | – | – | – | – | –
O=C(NC(c1ccccc1)C1CC1)c1ccc2[nH]nc(-c3ccc(N4CCOCC4)cc3)c2c1 (racemic) | 330 | 190 | 86 | 3900 | 13500 | 17 | – | – | – | – | – | – | – | – | –
CN1CCN(c2ccc(-c3n[nH]c4ccc(NC(=O)C(c5ccsc5)N5CCCC5)cc34)cc2)CC1 (racemic) | 250 | – | 57 | 180 | 590 | 7.4 | – | – | – | – | – | – | – | – | –
O=C(Nc1ccc2[nH]nc(-c3ccc(N4CCOCC4)cc3)c2c1)C(c1ccsc1)N1CCCC1 (racemic) | 160 | – | 27 | 3500 | 7900 | 11 | – | – | – | – | – | – | – | – | –
CN1[C@@H]2CC[C@H]1C[C@@H](Oc1ccc(-c3n[nH]c4ccc(C(=O)NC(c5ccccc5)C5CC5)cc34)cc1)C2 (mixture of isomers) | 130 | 93 | 30 | – | – | 2.8 | – | – | – | – | – | 2400 | – | – | –
O=CN1[C@@H]2CC[C@H]1C[C@@H](Oc1ccc(-c3n[nH]c4ccc(C(=O)NC(c5ccsc5)C5CCC5)cc34)cc1)C2 (mixture of isomers) | 110 | 1200 | 41 | 33 | 30 | 2.5 | – | – | – | – | – | – | – | – | –
O=C(N[C@H](c1ccccn1)C1CC1)c1ccc2[nH]nc(-c3ccc(N4[C@H]5CC[C@H]4CC(O)C5)cc3)c2c1 (stereo in doubt; 74) | – | 530 | 18 | 1600 | – | 1.2 | > 60 | > 60 | – | – | 1600 | 2100 | 16 | 20 | –
O=C(N[C@H](c1ccccn1)C1CCCC1)c1ccc2[nH]nc(-c3ccc(N4[C@H]5CC[C@H]4CC(O)C5)cc3)c2c1 (stereo in doubt; 76) | – | – | – | – | – | – | – | – | – | > 100 | – | – | – | – | –
O=C(N[C@@H](c1ccccn1)C1CC1)c1ccc2[nH]nc(-c3ccc(N4[C@H]5CC[C@H]4CC(O)C5)cc3)c2c1 (stereo in doubt; 87) | – | 1700 | – | – | – | 2.7 | – | – | – | – | – | 1400 | 210 | 310 | 48
O=C(N[C@H](c1ccccn1)C1CCCC1)c1ccc2[nH]nc(-c3ccc(N4[C@H]5CC[C@H]4CC(O)C5)cc3)c2c1 (stereo in doubt; 88) | – | – | – | – | – | – | – | – | – | > 100 | – | – | – | – | –
